{
  "source": "ChEMBL document CHEMBL4613272",
  "about": "“Anti-HIV-Active Nucleoside Triphosphate Prodrugs” (J Med Chem, 2020)",
  "key": {"[1]": {"test": "Half life in human CEM/0 cell extracts by HPLC analysis", "type": "ADME, CCRF-CEM", "method_in_brief": "(§1)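 Cell extract prepared from CEM cells grown in RPMI-1640-based medium to ~3·10^6 cells/mL. Cells washed twice in cold PBS, resuspended at 10^8 cells/mL, sonicated, cleared at 10,000 rpm and stored at -80 °C. Prodrug at 6.0 mM hydrolysis solution in DMSO-d6 mixed with water and extract at 37 °C over time. Samples iced, sonicated and centrifuged; supernatant analysed by RP18 HPLC. t1/2 calculated as for chemical hydrolysis.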"}, "[2]": {"test": "Prodrug conversion in pH 7.3 phosphate buffered saline assessed as pig liver esterase-mediated gamma-(C16-ACB)-d4TTP formation by HPLC analysis", "type": "ADME, Sus scrofa", "details": "in vitro", "method_in_brief": "(§2)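 Prodrug diluted from 50 mM DMSO stock through a 6.0 mM intermediate into DMSO/50 mM PBS pH 7.3. Started with pig liver esterase (3 mg/mL solution in PBS) and shaken at 37 °C, 800 rpm. Aliquots quenched in MeOH at intervals, filtered, stored in liquid nitrogen and analysed by RP18 HPLC.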"}, "[3]": {"test": "Prodrug conversion in pH 7.3 phosphate buffered saline assessed as pig liver esterase-mediated d4TTP formation by HPLC analysis", "type": "ADME, Sus scrofa", "details": "in vitro", "method_in_brief": "as §2"}, "[4]": {"test": "Half life in pH 7.3 phosphate buffered saline in presence of pig liver esterase by HPLC analysis", "type": "ADME, Sus scrofa", "method_in_brief": "as §2"}, "[5]": {"test": "Prodrug conversion in human CEM/0 cell extracts assessed as d4TTP formation by HPLC analysis", "type": "ADME", "details": "ccrf-cem", "method_in_brief": "as §1"}, "[6]": {"test": "Selectivity index, ratio of CC50 for human CEM cells to EC50 for HIV1 HE infected in human CEM/0 cells", "details": "CEM cells (CC50) and HIV1 HE infected CEM/0 cells (EC50)"}, "[7]": {"test": "Cytotoxicity against human CEM cells assessed as reduction in cell proliferation", "type": "cell-based", "details": "CEM cells (CCRF-CEM)", "method_in_brief": "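CC50 is the compound concentration inhibiting CEM CD4+ T-cell proliferation by 50%. Mean ± SD of n=2-3 independent experiments.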"}, "[8]": {"test": "Prodrug conversion in human CEM/0 cell extracts assessed as gamma-(C16-ACB)-d4TTP formation by HPLC analysis", "type": "ADME", "details": "ccrf-cem", "method_in_brief": "as §1"}, "[9]": {"test": "Prodrug conversion in human CEM/0 cell extracts assessed as d4TDP formation by HPLC analysis", "type": "ADME", "details": "ccrf-cem", "method_in_brief": "as §1"}, "[10]": {"test": "Prodrug conversion in human CEM/0 cell extracts assessed as d4TMP formation by HPLC analysis", "type": "ADME", "details": "ccrf-cem", "method_in_brief": "as §1"}, "[11]": {"test": "Half life in pH 7.3 phosphate buffered saline by HPLC analysis", "type": "physicochemical", "method_in_brief": "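Prodrug from 50 mM DMSO-d6 stock diluted to 1.9 mM with water/DMSO-d6. Reaction started by adding phosphate buffer (50 mM stock, pH 7.3). Products followed by analytical RP18 HPLC with TBAA or TEAA buffer/acetonitrile gradient.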"}, "[12]": {"tested_on": "Human immunodeficiency virus 2", "test": "Antiviral activity against HIV2 ROD infected in thymidine kinase-deficient human CEM cells assessed as inhibition of virus-induced giant cell formation measured after 4 to 5 days by microscopic analysis", "details": "Human immunodeficiency virus 2, ISOLATE ROD, CCRF-CEM"}, "[13]": {"test": "Prodrug conversion in pH 7.3 phosphate buffered saline assessed as pig liver esterase-mediated d4TMP formation by HPLC analysis", "type": "ADME, Sus scrofa", "details": "in vitro", "method_in_brief": "as §2"}, "[14]": {"test": "Prodrug conversion in human CEM/0 cell extracts assessed as gamma-(C6-ACB)-d4TTP formation by HPLC analysis", "type": "ADME", "details": "ccrf-cem", "method_in_brief": "as §1"}, "[15]": {"tested_on": "Human immunodeficiency virus 2", "test": "Antiviral activity against HIV2 ROD infected in human CEM/0 cells assessed as inhibition of virus-induced giant cell formation measured after 4 to 5 days by microscopic analysis", "details": "Human immunodeficiency virus 2, ISOLATE ROD, CCRF-CEM"}, "[16]": {"tested_on": "Human immunodeficiency virus 1", "test": "Antiviral activity against HIV1 HE infected in human CEM/0 cells assessed as inhibition of virus-induced giant cell formation measured after 4 to 5 days by microscopic analysis", "details": "Human immunodeficiency virus 1, HE, CCRF-CEM"}, "[17]": {"test": "Cytotoxicity against mouse eEND.2 cells assessed as reduction in cell viability by WST-1 assay", "type": "cell-based", "details": "read-out: LD50 (the source's name)"}},
  "data": [
    {"smiles": "CCCCCCCCCCCCCCCCOC(=O)Oc1ccc(COP(=O)(OCc2ccc(OC(=O)CC)cc2)OP(=O)(O)OP(=O)(O)OC[C@@H]2C=C[C@H](n3cc(C)c(=O)[nH]c3=O)O2)cc1.N.N", "note": "(stereo partly drawn)", "values": [
      {"measurement": "half-life", "setting": "[1]", "result": 1.9, "unit": "h"},
      {"measurement": "Drug metabolism", "setting": "[2]", "result": "Metabolite_Detected"},
      {"measurement": "Drug metabolism", "setting": "[3]", "result": "Metabolite_Detected"},
      {"measurement": "half-life", "setting": "[4]", "result": 4.7, "unit": "h"},
      {"measurement": "Drug metabolism", "setting": "[5]", "result": "Metabolite_Notdetected"},
      {"measurement": "selectivity ratio", "setting": "[6]", "result": 1260},
      {"measurement": "CC50", "setting": "[7]", "result": 34, "unit": "µM"},
      {"measurement": "Drug metabolism", "setting": "[8]", "result": "Metabolite_Detected"},
      {"measurement": "Drug metabolism", "setting": "[9]", "result": "Metabolite_Detected"},
      {"measurement": "Drug metabolism", "setting": "[10]", "result": "Metabolite_Detected"},
      {"measurement": "half-life", "setting": "[11]", "result": 83, "unit": "h"},
      {"measurement": "EC50", "setting": "[12]", "result": 0.11, "unit": "µM"},
      {"measurement": "Drug metabolism", "setting": "[13]", "result": "Metabolite_Notdetected"}
    ]},
    {"smiles": "CCCCCCCCCCCC(=O)Oc1ccc(COP(=O)(OCc2ccc(OC(=O)OCCCCCC)cc2)OP(=O)(O)OP(=O)(O)OC[C@@H]2C=C[C@H](n3cc(C)c(=O)[nH]c3=O)O2)cc1.N.N", "note": "(stereo partly drawn)", "values": [
      {"measurement": "Drug metabolism", "setting": "[14]", "result": "Metabolite_Detected"},
      {"measurement": "half-life", "setting": "[1]", "result": 2.5, "unit": "h"},
      {"measurement": "Drug metabolism", "setting": "[3]", "result": "Metabolite_Detected"},
      {"measurement": "selectivity ratio", "setting": "[6]", "result": 137},
      {"measurement": "CC50", "setting": "[7]", "result": 41, "unit": "µM"},
      {"measurement": "EC50", "setting": "[15]", "result": 0.07, "unit": "µM"},
      {"measurement": "half-life", "setting": "[11]", "result": 95, "unit": "h"},
      {"measurement": "EC50", "setting": "[16]", "result": 0.3, "unit": "µM"},
      {"measurement": "EC50", "setting": "[12]", "result": 0.21, "unit": "µM"}
    ]},
    {"smiles": "OCc1ccc(O)cc1", "note": "[PARAHYDROXYBENZYL ALCOHOL]", "values": [
      {"measurement": "CC50", "setting": "[17]", "result": 50000, "unit": "µM"}
    ]}
  ]
}
